Data taken from ChEMBL document CHEMBL3616472, “Design, synthesis and structure-activity relationship studies of novel phenoxyacetamide-based free fatty acid receptor 1 agonists for the treatment of type 2 diabetes” (Bioorg Med Chem, 2015).
Calls of active or inactive are those of the source. No cut-off for these calls is given here.

Columns and labels:
[1] = target: T1, Free fatty acid receptor 1 (Homo sapiens, UniProt O14842); assay: Agonist activity at human FFA1 expressed in CHO cells assessed as induction of receptor activation by measuring Ca2+influx at 300 nM incubated for by FLIPR method; format: functional, cell-based
Procedure, shortened: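 CHO cells stably expressing human FFA1, seeded 15 K cells/well and grown 16 h at 37 °C. Response normalised as (A−B)/(C−B)×100 between vehicle (B) and 10 µM γ-linolenic acid (C).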

[2] = target: T1, Free fatty acid receptor 1; assay: Agonist activity at human FFA1 expressed in CHO cells assessed as induction of receptor activation by measuring Ca2+influx at 100 nM incubated for by FLIPR method; format: functional, cell-based
Procedure, shortened: (§1)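 CHO cells stably expressing human FFA1 (NM_005303), seeded 15 K cells/well, grown 16 h at 37 °C in 5% CO2. Compounds added and Ca2+ flux read on FLIPR Tetra. Activity expressed as (A−B)/(C−B)×100, with C from 10 µM γ-linolenic acid and B from vehicle. Single-concentration data are means of three independent experiments; EC50 values are means of three determinations.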

[3] = Lipophilicity, logD of the compound at pH 7.4 by shake flask method; format: physicochemical; conditions: buffer
Procedure, shortened: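 Shake-flask method with 1-octanol and buffer at pH 7.4, shaken at 700 rpm for 24 h, then left 1 h to separate. Octanol phase diluted ×10; both phases analysed by HPLC at 254 nm in duplicate. logD taken as the octanol/buffer peak-area ratio, corrected using two calibration points per compound per solvent. Three independent experiments.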

[4] = target: T1, Free fatty acid receptor 1; assay: Agonist activity at human FFA1 expressed in CHO cells assessed as induction of receptor activation by measuring Ca2+influx incubated for by FLIPR method; format: functional, cell-based; procedure, shortened: as §1
[5] = system: Mus musculus; assay: Hypoglycemic activity in normal ICR mouse assessed as reduction in blood glucose level at 20 mg/kg, po by OGTT method; format: functional, organism-based
Procedure, shortened: (§2)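 Male ICR mice, 10 weeks old, fasted 12 h and randomised into groups (n = 6). Single oral dose in 0.5% carboxymethyl cellulose (10 mL/kg) at 20, 50 or 80 mg/kg. Oral glucose load (3 g/kg, 30% solution) given 30 min later. Tail blood sampled at −30, 0, 15, 30, 45, 60 and 120 min; mean ± SEM, two-tailed Student's t-test against vehicle.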

[6] = system: Mus musculus; assay: Hypoglycemic activity in normal ICR mouse assessed as reduction in blood glucose level at 20 to 80 mg/kg, po by OGTT method; format: functional, organism-based; procedure, shortened: as §2
[7] = system: Mus musculus; assay: Hypoglycemic activity in STZ-induced type-2 diabetic C57BL/6 mouse assessed as reduction in blood glucose level at 50 mg/kg, po by OGTT method; format: functional, organism-based
Procedure, shortened: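 Male C57BL/6 mice fed 45%-fat diet for 4 weeks, given STZ ip at 80 mg/kg, then fed high-fat diet for 4 more weeks. Mice with fasting glucose ≥11.1 mmol/L were used. After a 12 h fast (n = 6/group, with a normal-mouse control group), 50 mg/kg was given orally in 0.5% CMC, then 2 g/kg glucose orally 30 min later. Glucose read by test strip from −30 to 120 min; Student's t-test.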

T1 sequence (O14842 whole entry): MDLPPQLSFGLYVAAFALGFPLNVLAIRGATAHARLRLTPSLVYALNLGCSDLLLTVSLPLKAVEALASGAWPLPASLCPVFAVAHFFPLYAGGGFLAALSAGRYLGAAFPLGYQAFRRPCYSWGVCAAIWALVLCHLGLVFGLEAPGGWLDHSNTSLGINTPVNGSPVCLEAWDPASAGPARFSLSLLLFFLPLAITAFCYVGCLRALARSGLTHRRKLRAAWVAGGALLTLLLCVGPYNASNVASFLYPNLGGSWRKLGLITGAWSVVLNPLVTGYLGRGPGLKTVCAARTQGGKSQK

Activity [1] | Activity [2] | SMILES | further results
33.7% | 13.3% | O=C(O)COc1ccc(NC(=O)C(=O)Nc2cccc(Cl)c2)cc1F | –
58.7% | 29.8% | O=C(O)COc1ccc(NC(=O)COc2ccccc2)cc1F | logD [3]: -1.25
– | 43.3% | CC(C)c1cccc(OCC(=O)Nc2ccc(OCC(=O)O)c(F)c2)c1 | EC50 [4]: 116 nM; logD [3]: 0.15
23.7% | 8.47% | O=C(O)COc1ccc(NC(=O)Nc2ccccc2)cc1F | –
– | 8.79% | CCOc1ccccc1OC(C)C(=O)Nc1ccc(OCC(=O)O)c(F)c1 (stereo unspecified) | –
– | 7.65% | CC(C)(C)c1ccc(OCC(=O)Nc2ccc(OCC(=O)O)c(F)c2)cc1 | –
– | 35.1% | CC(Oc1ccccc1F)C(=O)Nc1ccc(OCC(=O)O)c(F)c1 (stereo unspecified) | EC50 [4]: 136 nM; logD [3]: 0.07
– | 3.56% | CC(C)(Oc1ccccc1)C(=O)Nc1ccc(OCC(=O)O)c(F)c1 | –
– | 6.45% | O=C(O)COc1ccc(NC(=O)COc2ccc(OC(F)(F)F)cc2)cc1F | –
– | 20.8% | Cc1ccccc1OCC(=O)Nc1ccc(OCC(=O)O)c(F)c1 | –
– | 40.2% | CC(C)(C)c1cccc(OCC(=O)Nc2ccc(OCC(=O)O)c(F)c2)c1 | EC50 [4]: 122 nM; logD [3]: 0.35
– | 14.6% | CCc1ccc(OCC(=O)Nc2ccc(OCC(=O)O)c(F)c2)cc1 | –
27.9% | 10.2% | O=C(O)COc1ccc(NC(=O)C(=O)Nc2ccccc2Cl)cc1F | –
29.9% | 11.3% | Cc1ccc(NC(=O)C(=O)Nc2ccc(OCC(=O)O)c(F)c2)cc1 | –
19.9% | 6.78% | COc1ccccc1NC(=O)C(=O)Nc1ccc(OCC(=O)O)c(F)c1 | –
39.6% | 19.9% | O=C(O)COc1ccc(NC(=O)Cc2ccccc2)cc1F | –
– | 11.8% | CC(C)c1ccc(OCC(=O)Nc2ccc(OCC(=O)O)c(F)c2)cc1 | –
– | 3.56% | CCOc1ccc(OC(C)C(=O)Nc2ccc(OCC(=O)O)c(F)c2)cc1 (stereo unspecified) | –
– | 11.3% | O=C(O)COc1ccc(NC(=O)COc2cccc(C(F)(F)F)c2)cc1F | –

Activity [1] | Activity [2] | SMILES | further results
– | 31.2% | Cc1ccc(OCC(=O)Nc2ccc(OCC(=O)O)c(F)c2)cc1 | EC50 [4]: 148 nM
– | 35.7% | CC(Oc1ccccc1)C(=O)Nc1ccc(OCC(=O)O)c(F)c1 (stereo unspecified) | EC50 [4]: 135 nM; logD [3]: -0.18
– | 36.8% | Cc1ccc(OC(C)C(=O)Nc2ccc(OCC(=O)O)c(F)c2)cc1C (stereo unspecified) | EC50 [4]: 133 nM; logD [3]: 0.33
– | 25.7% | Cc1cc(C)cc(OC(C)C(=O)Nc2ccc(OCC(=O)O)c(F)c2)c1 (stereo unspecified) | –
– | 18.6% | Cc1ccc(C)c(OC(C)C(=O)Nc2ccc(OCC(=O)O)c(F)c2)c1 (stereo unspecified) | –
12.8% | 3.56% | O=C(O)COc1ccc(NC(=O)c2ccccc2)cc1F | –
– | 5.73% | COc1ccc(OCC(=O)Nc2ccc(OCC(=O)O)c(F)c2)cc1 | –
– | 31.7% | COc1cccc(OCC(=O)Nc2ccc(OCC(=O)O)c(F)c2)c1 | EC50 [4]: 148 nM
67.3% | 54.9% | Cc1cc(OCCCS(C)(=O)=O)cc(C)c1-c1cccc(COc2ccc(OCC(=O)O)c(F)c2)c1 | logD [3]: 2.31
– | 19.4% | Cc1ccc(C(C)C)cc1OC(C)C(=O)Nc1ccc(OCC(=O)O)c(F)c1 (stereo unspecified) | –
34.2% | 13.6% | O=C(O)COc1ccc(NC(=O)C2(C(=O)Nc3ccccc3)CC2)cc1F | –
36.3% | 17.6% | Cc1cccc(NC(=O)C(=O)Nc2ccc(OCC(=O)O)c(F)c2)c1 | –
– | 12.7% | CC(Oc1cccc(C(F)(F)F)c1)C(=O)Nc1ccc(OCC(=O)O)c(F)c1 (stereo unspecified) | –
– | – | Cc1cc(OCCCS(C)(=O)=O)cc(C)c1-c1cccc(COc2ccc3c(c2)OC[C@H]3CC(=O)O)c1 | logD [3]: 2.43; inhibition [5]: Active
26.5% | 9.78% | O=C(O)COc1ccc(NC(=O)C(=O)Nc2ccccc2)cc1F | –
– | 45.4% | Cc1cccc(OCC(=O)Nc2ccc(OCC(=O)O)c(F)c2)c1 | EC50 [4]: 108 nM; logD [3]: -0.99; inhibition [6]: Dose-dependent effect; inhibition [7]: Active
– | 14.6% | Cc1ccc(C(C)C)cc1OCC(=O)Nc1ccc(OCC(=O)O)c(F)c1 | logD [3]: 0.47
– | 32.8% | CC(Oc1cccc(C(C)(C)C)c1)C(=O)Nc1ccc(OCC(=O)O)c(F)c1 (stereo unspecified) | EC50 [4]: 140 nM; logD [3]: 0.63
